This note sets out measurements from ChEMBL document CHEMBL3596194, “Design, synthesis and biological evaluation of bivalent benzoxazolone and benzothiazolone ligands as potential anti-inflammatory/analgesic agents” (Bioorg Med Chem, 2015).

Active and inactive are the calls of the source. No cut-off for these calls is given here.

The subject of one series is SK-OV-3. In words: Cytotoxicity against human SKOV3 cells up to 25 ug/ml after 48 hrs by neutral red assay relative to control. The series is classed as cell-based. The settings on record: sk-ov-3, 48 h. In outline:
(§1)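 Cells grown in RPMI-1640 with 10% bovine calf serum and amikacin at 37 °C, 5% CO2. Seeded at 25,000 cells/well and grown 24 h, then exposed 48 h to samples diluted in serum-free medium. Viability by Neutral Red; % decrease vs vehicle; IC50 from dose curves. Triplicate runs, mean reported; doxorubicin as positive control.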

A further series has as its system SW1353. The experiment in a line: Antiinflammatory activity in human SW1353 cells assessed as inhibition of PMA-induced NF-kappaB activity up to 25 ug/ml incubated for 30 mins prior to PMA challenge measured after 8 hrs by luciferase reporter gene assay. The series is classed as cell-based. In outline: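 SW1353 chondrosarcoma cells grown in DMEM/F12 with 10% FBS at 37 °C, 5% CO2. Cells electroporated with an NF-κB luciferase plasmid (50 μg/mL, 160 V, one 70-ms pulse) and plated at 1.25 × 10⁵ cells/well. After 24 h, compound was added 30 min before PMA (70 ng/mL), then 8 h incubation. Luciferase read-out as % inhibition vs vehicle; IC50 from dose curves. Sp-1 served as a counter-screen.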

The test system of another series is Vero. In words: Cytotoxicity against African green monkey Vero cells up to 25 ug/ml after 48 hrs by neutral red assay relative to control. The series is classed as cell-based. Conditions: chlorocebus sabaeus. In outline: as §1
Series [1] can be described thus: Cytotoxicity against pig LLC-PK11 cells up to 25 ug/ml after 48 hrs by neutral red assay relative to control. It counts as cell-based, Sus scrofa. Conditions: llc-pk11, 48 h. An outline of the steps: as §1
For series [2], the system named is SK-MEL. The experiment in a line: Cytotoxicity against human SK-MEL cells up to 25 ug/ml after 48 hrs by neutral red assay relative to control. The series is classed as cell-based. In outline: as §1
The subject of a further series is KB. The experiment in a line: Cytotoxicity against human KB cells up to 25 ug/ml after 48 hrs by neutral red assay relative to control. The series is classed as cell-based. An outline of the steps:
as §1

The target of series [3] is T1, Nitric oxide synthase, inducible (Mus musculus) (UniProt P29477).
T1 sequence (whole entry): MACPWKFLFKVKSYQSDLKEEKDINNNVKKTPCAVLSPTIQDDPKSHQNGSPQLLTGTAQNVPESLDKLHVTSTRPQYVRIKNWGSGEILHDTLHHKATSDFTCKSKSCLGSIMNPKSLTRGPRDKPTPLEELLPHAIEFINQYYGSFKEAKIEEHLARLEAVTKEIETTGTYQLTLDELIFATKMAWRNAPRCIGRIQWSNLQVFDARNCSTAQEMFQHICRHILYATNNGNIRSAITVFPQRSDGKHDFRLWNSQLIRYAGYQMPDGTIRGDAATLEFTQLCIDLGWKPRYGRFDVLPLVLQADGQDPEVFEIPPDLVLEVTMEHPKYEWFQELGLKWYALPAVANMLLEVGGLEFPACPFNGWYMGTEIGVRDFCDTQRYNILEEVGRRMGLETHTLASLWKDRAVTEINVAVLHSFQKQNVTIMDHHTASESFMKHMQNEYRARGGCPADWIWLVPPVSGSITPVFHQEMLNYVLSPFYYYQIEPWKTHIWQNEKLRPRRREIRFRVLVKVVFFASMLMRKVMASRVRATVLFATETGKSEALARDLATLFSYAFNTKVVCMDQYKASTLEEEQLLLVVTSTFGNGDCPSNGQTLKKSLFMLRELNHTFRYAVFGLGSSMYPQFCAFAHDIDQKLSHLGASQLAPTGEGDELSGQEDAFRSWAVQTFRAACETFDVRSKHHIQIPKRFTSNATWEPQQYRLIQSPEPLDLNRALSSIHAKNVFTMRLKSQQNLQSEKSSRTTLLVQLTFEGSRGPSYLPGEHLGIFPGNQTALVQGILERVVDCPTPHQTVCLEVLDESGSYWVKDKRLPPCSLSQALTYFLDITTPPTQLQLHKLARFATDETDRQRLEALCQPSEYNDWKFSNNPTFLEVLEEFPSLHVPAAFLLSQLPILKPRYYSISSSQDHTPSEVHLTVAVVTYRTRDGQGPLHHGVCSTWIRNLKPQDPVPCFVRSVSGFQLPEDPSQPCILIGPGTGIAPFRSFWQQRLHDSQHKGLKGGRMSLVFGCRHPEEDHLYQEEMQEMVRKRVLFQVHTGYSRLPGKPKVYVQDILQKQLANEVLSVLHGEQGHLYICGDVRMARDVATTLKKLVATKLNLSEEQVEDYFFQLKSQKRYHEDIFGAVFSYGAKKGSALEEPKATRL
The experiment in a line: Antiinflammatory activity in mouse RAW264.7 cells assessed as inhibition of LPS-induced iNOS activity up to 25 ug/ml incubated for 30 mins prior to LPS challenge measured after 24 hrs by Griess assay. It counts as cell-based. In outline:
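RAW264.7 macrophages seeded at 50,000 cells/well and grown 24 h to ≥75% confluency. Compounds in serum-free medium added 30 min before LPS (5 μg/mL), then 24 h incubation. Nitrite in the supernatant measured with Griess reagent.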

Series [4] has as its system BT-549. In words: Cytotoxicity against human BT549 cells up to 25 ug/ml after 48 hrs by neutral red assay relative to control. The series is classed as cell-based. Conditions: bt-549, 48 h. An outline of the steps:
as §1

For series [5], the system named is SK-MEL. In words: Cytotoxicity against human SK-MEL cells after 48 hrs by neutral red assay relative to control. It counts as cell-based. An outline of the steps:
(§2)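 Cells grown in RPMI-1640 with 10% bovine calf serum and amikacin at 37°C, 5% CO₂. Seeded 25,000 cells/well, grown 24 h, then exposed to compounds diluted in serum-free medium for 48 h. Viability by Neutral Red uptake, % decrease versus vehicle control. IC50 from dose curves, triplicate means. Doxorubicin positive control.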

The test system of series [6] is BT-549. In words: Cytotoxicity against human BT549 cells after 48 hrs by neutral red assay relative to control. The series is classed as cell-based. Conditions: BT-549, 48 h. In outline: as §2
Series [7] in a line: Antiinflammatory activity in human SW1353 cells assessed as inhibition of PMA-induced NF-kappaB activity incubated for 30 mins prior to PMA challenge measured after 8 hrs by luciferase reporter gene assay. It counts as cell-based. In outline:
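SW1353 cells in DMEM/F12 with 10% FBS, electroporated with NF-κB luciferase plasmid (160 V, one 70-ms pulse), plated at 1.25 × 10⁵ cells/well. After 24 h, graded compound concentrations added 30 min before PMA 70 ng/mL, then 8 h incubation. Luciferase read-out, % inhibition versus vehicle, IC50 from dose curves. Sp-1 reporter served as nonspecific control.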

In general, IC50 refers to the midpoint of a concentration-inhibition curve.

In the case of `O=c1oc2ccccc2n1CCCCN1CCN(CCCn2c(=O)oc3ccccc32)CC1`, the Activity entry (in the series on SK-OV-3; with Vero; in series [1]; in the series on SK-MEL [2]; in the series with KB; with BT-549 [4]) was “Non-toxic” each time. Further, the inhibition entry (in the series with SW1353; in series [3]) was “inactive” throughout.

For `O=c1sc2ccccc2n1CCCCN1CCN(CCn2c(=O)sc3ccccc32)CC1`, the Activity entry (in the series with SK-OV-3; in the series with Vero; in series [1]; in the series on SK-MEL [2]; in the series on KB; with BT-549 [4]) was “Non-toxic” in each case. The inhibition entry (in the series on SW1353; in series [3]) was “inactive” each time.

For `O=c1sc2ccccc2n1CCCCCCN1CCN(CCCn2c(=O)sc3ccccc32)CC1`, the Activity entry (in the series with SK-OV-3; in the series on Vero; in series [1]; in the series with KB) was “Non-toxic” in each case. In addition, the IC50 in the series with SK-MEL [5] is 12 µM; with BT-549 [6], 25 µM; in series [7] it was 2.4 µM.

Turning to `O=c1oc2ccccc2n1CCCCCCN1CCN(CCn2c(=O)oc3ccccc32)CC1`, the Activity result (in the series with SK-OV-3; with Vero; in [1]; in the series on SK-MEL [2]; with KB; in the series on BT-549 [4]) was “Non-toxic” throughout. In addition, in series [7], the IC50 is 3.07 µM.

With `O=c1sc2ccccc2n1CCCCCN1CCN(CCCCn2c(=O)sc3ccccc32)CC1`, the Activity result (with SK-OV-3; with Vero; in [1]; in the series with KB) was “Non-toxic” each time. Moreover, the IC50 was 17.5 µM in the series with SK-MEL [5], 22.1 µM in the series with BT-549 [6] and 1.18 µM in [7].

As for `O=c1oc2ccccc2n1CCCCCCN1CCN(CCCn2c(=O)oc3ccccc32)CC1`, the Activity entry (with SK-OV-3; in the series with Vero; in series [1]; in the series with SK-MEL [2]; with KB; with BT-549 [4]) was “Non-toxic” each time. The inhibition result with SW1353 is “inactive”.

As to `O=c1oc2ccccc2n1CCCCCN1CCN(CCn2c(=O)oc3ccccc32)CC1`, the Activity result (with SK-OV-3; with Vero; in [1]; in the series with SK-MEL [2]; in the series on KB; with BT-549 [4]) was “Non-toxic” throughout.

For `O=c1oc2ccccc2n1CCCCCCN1CCN(CCCCn2c(=O)oc3ccccc32)CC1`, the Activity result (in the series on SK-OV-3; in the series on Vero; in [1]; with SK-MEL [2]; in the series with KB; in the series on BT-549 [4]) was “Non-toxic” in each case. For the same compound, the IC50 in series [7] was determined as 1.24 µM.

`O=c1oc2ccccc2n1CCCCCCN1CCN(CCCCCn2c(=O)oc3ccccc32)CC1`: the Activity entry (with SK-OV-3; in the series with Vero; in series [1]; in the series on KB) was “Non-toxic” throughout. The IC50 with SK-MEL [5] came out at 23 µM; in the series on BT-549 [6], 22.5 µM; in series [7], 1.4 µM.

For the compound `O=c1oc2ccccc2n1CCCCCN1CCN(CCCn2c(=O)oc3ccccc32)CC1`, the Activity entry (in the series with SK-OV-3; in the series on Vero; in series [1]; with SK-MEL [2]; in the series with KB; with BT-549 [4]) was “Non-toxic” throughout. In addition, the inhibition result in the series with SW1353 is “inactive”.

In the case of `C=C1C(=O)O[C@@H]2[C@H]3O[C@]3(C)CC/C=C(\C)CC[C@@H]12`, the IC50 in series [7] was 2.57 µM.

Take `O=c1oc2ccccc2n1CCCN1CCN(CCCn2c(=O)oc3ccccc32)CC1`: the Activity entry (in the series on SK-OV-3; in the series on Vero; in [1]; with SK-MEL [2]; with KB; in the series on BT-549 [4]) was “Non-toxic” each time. Further, in [3], the inhibition result is “inactive”. Further, the IC50 in [7] was 4.91 µM.

`O=c1sc2ccccc2n1CCCCCN1CCN(CCCn2c(=O)sc3ccccc32)CC1`: the Activity entry (in the series with SK-OV-3; in the series with Vero; in series [1]; with KB) was “Non-toxic” in each case. For the same compound, the IC50 in the series with SK-MEL [5] amounted to 16.8 µM; in the series on BT-549 [6], 14 µM; in [7], 1.46 µM.

In the case of `O=c1sc2ccccc2n1CCCCN1CCN(CCCCn2c(=O)sc3ccccc32)CC1`, the Activity entry (with SK-OV-3; in the series on Vero; in series [1]; in the series on SK-MEL [2]; with KB; with BT-549 [4]) was “Non-toxic” in each case. Also, the inhibition result in [3] was “inactive”. Also, the IC50 in series [7] was 2.28 µM.

For the compound `O=c1sc2ccccc2n1CCCCCCN1CCN(CCn2c(=O)sc3ccccc32)CC1`, the Activity result (with SK-OV-3; in the series with Vero; in series [1]; with KB) was “Non-toxic” each time. The figures for the IC50 (in the series with SK-MEL [5]; in the series with BT-549 [6]; in [7]) were 25 µM, 25 µM and 2.95 µM, respectively.

In the case of `O=c1oc2ccccc2n1CCCCCCN1CCN(CCCCCCn2c(=O)oc3ccccc32)CC1`, the Activity entry (in the series on SK-OV-3; in the series on Vero; in series [1]; with KB) was “Non-toxic” throughout. Moreover, the inhibition entry in the series on SW1353 was “inactive”. Further, the values for the IC50 in the series on SK-MEL [5] and in the series on BT-549 [6] were 21.3 µM and 18.5 µM, respectively.
